Measurements published in ChEMBL document CHEMBL3526035, “Role of the intestinal peptide transporter PEPT1 in oseltamivir absorption: in vitro and in vivo studies” (Drug Metab Dispos, 2012).

Experiments:
[1] = Cmax in adult fasted Sprague-Dawley rat at 30 mg/kg, po administered as water solution by HPLC-tandem mass spectrometry; type: ADME, organism-based; set-up: dose 30 mg/kg, route oral; settings: in vivo
Method in brief: (§1)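 Adult cannulated Sprague-Dawley rats, fasted (from 6 h predose) or fed, dosed orally at 30 mg/kg (10 ml/kg), 3 per group. Serial jugular plasma with dichlorvos stabilisation, measured by LC-MS/MS. Cmax read graphically from the concentration-time profile.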

[2] = AUC(0 to 6 hrs) in adult fasted Sprague-Dawley rat at 30 mg/kg, po administered as water solution by HPLC-tandem mass spectrometry; type: ADME, organism-based; set-up: time < 6 hr, dose 30 mg/kg, route oral; settings: plasma
Method in brief: (§2)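 Adult male Sprague-Dawley rats (243-283 g), jugular-cannulated, fasted from 6 h before dosing through the 6-h study. Given 30 mg/kg orally (free base) at 10 ml/kg, n=3/group. Blood sampled at 0.25-6 h into K2EDTA with dichlorvos esterase inhibitor. Plasma assayed by LC-MS/MS (0.1-500 μg/l). Noncompartmental analysis: linear-trapezoid AUC; infinity extrapolation via log-linear terminal λz.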

[3] = Tmax in adult fasted Sprague-Dawley rat at 30 mg/kg, po administered as solution in bovine milk by HPLC-tandem mass spectrometry; type: ADME, organism-based; set-up: dose 30 mg/kg, route oral; settings: in vivo
Method in brief: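 Male Sprague-Dawley rats (7–8 weeks, 243–283 g) had jugular-vein cannulas and 3 days' recovery. Fasting ran from 6 h predose through the 6 h study. Three rats per vehicle received 30 mg/kg oral (10 ml/kg). Blood was sampled 0.25–6 h into K2EDTA tubes with dichlorvos. Plasma was assayed by HPLC-MS/MS (0.1–500 µg/l). Tmax was read graphically (noncompartmental).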

[4] = AUC(0 to infinity) in adult fasted Sprague-Dawley rat at 30 mg/kg, po administered as solution in bovine milk by HPLC-tandem mass spectrometry; type: ADME, organism-based; set-up: time infinity, dose 30 mg/kg, route oral; settings: in vivo; method in brief: as §2
[5] = Tmax in adult fed Sprague-Dawley rat at 30 mg/kg, po administered as water solution by HPLC-tandem mass spectrometry; type: ADME, organism-based; set-up: dose 30 mg/kg, route oral; settings: in vivo
Method in brief: (§3)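 Cannulated adult male Sprague-Dawley rats with chow ad libitum, 3 per vehicle, were given oral 30 mg/kg (10 ml/kg). Plasma analysis was by HPLC-MS/MS, with Tmax taken graphically from concentration-time profiles.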

[6] = Cmax in adult fed Sprague-Dawley rat at 30 mg/kg, po administered as solution in bovine milk by HPLC-tandem mass spectrometry; type: ADME, organism-based; set-up: dose 30 mg/kg, route oral; settings: in vivo; method in brief: as §1
[7] = AUC(0 to 24 hrs) in adult fed Sprague-Dawley rat at 30 mg/kg, po administered as water solution by HPLC-tandem mass spectrometry; type: ADME, organism-based; set-up: time < 24 hr, dose 30 mg/kg, route oral; settings: plasma
Method in brief: (§4)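 Sprague-Dawley males, 7-8 weeks, 243-283 g, jugular-cannulated, 3 days' recovery; fed (chow ad libitum). Single oral dose of 30 mg/kg (free base) at 10 ml/kg; 3 rats/group. Jugular blood taken at 0.25-24 h into K2EDTA with dichlorvos, kept on ice. Plasma analysed by validated LC-MS/MS (0.1-500 μg/l). Noncompartmental analysis; AUC by linear trapezoid, AUC0-∞ extrapolated using λz.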

[8] = Drug uptake in CHOK1 cells at 5 to 100 uM after 10 mins by HPLC coupled with radiodetection analysis; type: ADME, cell-based, Cricetulus griseus; settings: chinese hamster, cho-k1, 10 min
[9] = Drug uptake in CHOK1 cells expressing human PEPT1 at 5 to 100 uM after 10 mins by HPLC coupled with radiodetection analysis; type: ADME, cell-based, Cricetulus griseus; settings: chinese hamster, cho-k1, 10 min
[10] = Drug uptake in CHOK1 cells at pH 5 by HPLC coupled with radiodetection analysis; type: ADME, cell-based, Cricetulus griseus; settings: chinese hamster, cho-k1, pH 5
[11] = Drug uptake in CHOK1 cells expressing human PEPT1 at pH 5 by HPLC coupled with radiodetection analysis; type: ADME, cell-based, Cricetulus griseus; settings: chinese hamster, cho-k1, pH 5
Method in brief: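 Accumulation of [14C]oseltamivir or its carboxylate in CHO-PEPT1 versus CHO-K1 cells. Conditions varied: KH buffer (with MES) or Hanks' balanced salt solution, pH 5 or 6 readjusted after substrate addition, 30 s to 15 min at 37°C. Uptake was quenched with ice-cold PBS-BSA, followed by Triton X-100 lysis, scintillation counting, and BCA protein normalization. HPLC-radiodetection checked ester stability.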

[12] = AUC(0 to 6 hrs) in adult fed Sprague-Dawley rat at 30 mg/kg, po administered as solution in bovine milk by HPLC-tandem mass spectrometry; type: ADME, organism-based; set-up: time < 6 hr, dose 30 mg/kg, route oral; settings: in vivo; method in brief: as §4
[13] = Tmax in adult fed Sprague-Dawley rat at 30 mg/kg, po administered as 125 mM aqueous Gly-Sar solution by HPLC-tandem mass spectrometry; type: ADME, organism-based; set-up: dose 30 mg/kg, route oral; settings: in vivo; method in brief: as §3
[14] = AUC(0 to infinity) in adult fed Sprague-Dawley rat at 30 mg/kg, po administered as 125 mM aqueous Gly-Sar solution by HPLC-tandem mass spectrometry; type: ADME, organism-based; set-up: time infinity, dose 30 mg/kg, route oral; settings: plasma; method in brief: as §4
[15] = Tmax in juvenile fasted Sprague-Dawley rat at 30 mg/kg, po administered as solution in bovine milk by HPLC-tandem mass spectrometry; type: ADME, organism-based; set-up: dose 30 mg/kg, route oral; settings: in vivo
Method in brief: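 Seven-day-old Sprague-Dawley pups, males and females, 15 per group, were gavaged with 30 mg/kg (10 ml/kg). Breast-fed pups stayed with their dams; fasted pups were removed from 8 h predose through 5 h. Cardiac blood was drawn under isoflurane at 0.25, 0.5, 1, 2 and 5 h (composite, n=3/time point), with dichlorvos added. Plasma was analyzed by HPLC-MS/MS and Tmax read graphically.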

[16] = Cmax in healthy human at 150 mg, po administered as single dose by HPLC-tandem mass spectrometry under fasting conditions; type: ADME, organism-based; set-up: dose 150 mg, route oral; settings: in vivo
Method in brief: (§5)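 Open-label crossover in 18 healthy volunteers (9 male, 9 female, mean age 26). Each received marketed oseltamivir 150 mg orally, once fasted from midnight and once after a high-fat, high-calorie breakfast, with a 7-10 day washout. Plasma and urine collected over 0-72 h and analysed by HPLC-MS/MS. AUC and Cmax compared after log transformation.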

[17] = AUC(0 to 24 hrs) in healthy human at 150 mg, po administered as single dose by HPLC-tandem mass spectrometry under fasting conditions; type: ADME, organism-based; set-up: dose 150 mg, time < 24 hr, route oral; settings: plasma; method in brief: as §5
[18] = Drug excretion in healthy human urine assessed as unchanged drug level at 150 mg, po administered as single dose by HPLC-tandem mass spectrometry under fasting conditions; type: ADME, organism-based; settings: read-out: Drug excretion; method in brief: as §5
[19] = Cmax in healthy human at 150 mg, po administered as single dose by HPLC-tandem mass spectrometry under fed conditions; type: ADME, organism-based; set-up: dose 150 mg, route oral; settings: in vivo; method in brief: as §5
[20] = Tmax in healthy human at 150 mg, po administered as single dose by HPLC-tandem mass spectrometry under fed conditions; type: ADME, organism-based; settings: in vivo
Method in brief: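 Open-label crossover food-effect study in 18 healthy volunteers (9 male, 9 female, mean age 26). Each received a single 150 mg oral dose of the marketed formulation, once fasting from midnight and once after a high-fat, high-calorie breakfast, separated by a 7–10 day washout. Plasma and urine were collected over 0–72 h and assayed by HPLC-MS/MS for oseltamivir and carboxylate.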

[21] = Apparent oral clearance in healthy human at 150 mg, po administered as single dose by HPLC-tandem mass spectrometry under fed conditions; type: ADME, organism-based; settings: in vivo; method in brief: as §5
[22] = AUC(0 to infinity) in healthy human at 150 mg, po administered as single dose by HPLC-tandem mass spectrometry under fed conditions; type: ADME, organism-based; set-up: dose 150 mg, time infinity, route oral; settings: plasma; method in brief: as §5
[23] = Drug excretion in healthy human urine assessed as unchanged drug level at 150 mg, po administered as single dose by HPLC-tandem mass spectrometry under fed conditions; type: ADME, organism-based; settings: read-out: Drug excretion; method in brief: as §5

Cmax [1] | AUC(0-t) at 6 h [2] | Tmax [3] | AUC(0-inf) [4] | Tmax [5] | Cmax [6] | AUC(0-t) at 24 h [7] | Drug uptake [8] | Drug uptake [9] | Drug uptake [10] | Drug uptake [11] | AUC(0-t) at 6 h [12] | Tmax [13] | AUC(0-inf) [14] | Tmax [15] | Cmax [16] | AUC(0-t) at 24 h [17] | dose excreted [18] | Cmax [19] | Tmax [20] | further results | SMILES
1690 ng/mL | 2680 ng·h/mL | 0.5 h | 3060 ng·h/mL | 0.41 h | 1430 ng/mL | 2510 ng·h/mL | Active | Active | Active | Active | 2510 ng·h/mL | 0.66 h | 2840 ng·h/mL | 1 h | 124 ng/mL | 238 ng·h/mL | 3.09% | 101 ng/mL | 2.06 h | CL/F [21]: 9540 mL/min; AUC(0-inf) [22]: 287 ng·h/mL; dose excreted [23]: 4.32% | CCOC(=O)C1=C[C@@H](OC(CC)CC)[C@H](NC(C)=O)[C@@H](N)C1 [OSELTAMIVIR]
2290 ng/mL | 5910 ng·h/mL | 1.92 h | 6300 ng·h/mL | 0.75 h | 1310 ng/mL | 5280 ng·h/mL | Active | Active | Active | Active | 4510 ng·h/mL | 1.42 h | 4870 ng·h/mL | 5 h | 551 ng/mL | 5540 ng·h/mL | 58.5% | 441 ng/mL | 5.42 h | CL/F [21]: 385 mL/min; AUC(0-inf) [22]: 6070 ng·h/mL; dose excreted [23]: 55.5% | CCC(CC)O[C@@H]1C=C(C(=O)O)C[C@H](N)[C@H]1NC(C)=O [OSELTAMIVIR CARBOXYLATE]
